High-throughput results: PubChem, several laboratories
Hits are enriched below; roughly 2.8% of the tested compounds scored in any of these assays.
AI-2 QS mod = Vibrio harveyi AI-2 quorum sensing modulation. Vibrio harveyi JMH597 AI-2 luminescence/OD600 ratio, 9 h; stronger effect = lower value; strain lacks LuxN and CqsS sensors; 0 = neutral-control median. hit rate 0.4% among 300,000. activity change, % at 7.5 µM. AID 2094; in the data active means activity change below about -75%, passing the limit was not always enough;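 further: luminescence divided by OD600 gain over 9 h not by final OD600 alone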
UBC13 polyUb = human UBC13 polyubiquitination inhibition; P61088; UBC13 polyubiquitin chain formation, TR-FRET; inhibition, % at 20 µM; hit rate 0.47% among 330,000; in the data active means inhibition above about 45%, passing the limit was not always enough
Target sequence (P61088 whole entry, looked up): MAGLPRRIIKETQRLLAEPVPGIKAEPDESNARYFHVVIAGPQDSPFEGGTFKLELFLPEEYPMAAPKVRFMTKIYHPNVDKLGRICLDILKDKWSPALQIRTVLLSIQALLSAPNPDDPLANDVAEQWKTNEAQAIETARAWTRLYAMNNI
PP1 inh = blocks human PP1-alpha phosphatase, a PP5 counter-screen. purified PP1alpha, OMFP fluorescence. inhibition, % at 6.7 µM. hit rate 0.9% among 320,000;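 active means inhibition above the mean inhibition of all tested compounds plus 3 SD, computed separately for each screening campaign, cut at about 15% in these data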
Target sequence (P62136 whole entry, looked up): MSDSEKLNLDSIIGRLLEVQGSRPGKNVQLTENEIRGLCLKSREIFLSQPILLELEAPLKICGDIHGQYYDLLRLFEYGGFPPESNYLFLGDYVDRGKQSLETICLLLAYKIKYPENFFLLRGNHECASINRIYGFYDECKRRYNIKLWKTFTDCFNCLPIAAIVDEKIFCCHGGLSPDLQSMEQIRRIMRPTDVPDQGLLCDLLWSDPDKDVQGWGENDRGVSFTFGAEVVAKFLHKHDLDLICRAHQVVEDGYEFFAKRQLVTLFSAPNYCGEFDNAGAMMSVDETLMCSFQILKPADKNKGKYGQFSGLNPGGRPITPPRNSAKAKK
pCIP destab = lowers stability of the mouse p/CIP coactivator protein; F442A p/CIP-EGFP cells, EGFP fluorescence, 16 h; hit rate 0.01% among 290,000; Q05BA5; decrease of EGFP signal, % at 10 µM;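 active means EGFP signal decrease of at least 30% at 10 µM or well 3 SD below plate mean, unless failing retest; inactive means the rest, including hits failing retest or dose response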
T cruzi inh = T. cruzi replication inhibition; AID 1885; T. cruzi beta-gal in NIH3T3, luminescence, 90 h; hit rate 1.4% among 300,000; inhibition, % (concentration not given with the values);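 active means mean inhibition across valid replicates above about 55%, limit read from the data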;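 further: signal also drops with host cell toxicity which is not excluded here; higher percent means less beta-gal luminescence so fewer parasites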
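System: Mouse NIH/3T3 fibroblasts infected with β-gal-expressing T. cruzi Tulahuen C4 | Quantity: NIH/3T3 cells, 5,000 per well | Reagent: 5000 reporter trypomastigotes per well | Dosing: Compound pinned at 50 nL/well, DMSO | Schedule: 3 h host attachment, then at least 90 h co-culture | Detection: GalScreen luminescence, 60 min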
Hits are given with their value; i = inactive; ? = inconclusive; nt = no result shown.

SMILES	AI-2 QS mod	UBC13 polyUb	PP1 inh	pCIP destab	T cruzi inh
COc1ccc(CC(=O)Nc2c3c(nn2C(C)(C)C)CS(=O)(=O)C3)cc1OC	i	i	i	i	i
CC1(c2ccc(OC(F)F)cc2)NC(=O)N(CC(=O)Nc2ccc(F)cc2)C1=O (stereo unspecified)	-93.7	i	i	i	i
C=CCOc1c(Cl)cc(CNc2ccc(C)c(Cl)c2)cc1OC	i	i	i	i	55
Cc1cc(C)c2nc(SCC#N)cc(C)c2c1	i	i	i	i	i
N=c1c(S(=O)(=O)c2ccc(Cl)cc2)cc2c(=O)n3ccccc3nc2n1CCc1ccccc1	i	i	i	i	58
Cc1ccc(Cl)cc1NC1=C/C(=N\S(=O)(=O)c2cccs2)c2ccccc2C1=O	i	i	i	i	61
Cc1cccc2nc(CNC(=O)CC3C(=O)NCCN3Cc3cccc(F)c3)cn12 (stereo unspecified)	i	i	i	i	58.5
COc1ccc(CCn2c(SCCN3CCCCC3)nc3ccccc3c2=O)cc1OC	i	i	i	i	66.6
C[C@H](NC(CCc1ccccc1)C(=O)O)C(=O)N1CCC[C@H]1C(=O)O (stereo partly specified)	i	i	i	nt	i
O=C(Cc1ccc(F)cc1)Nc1ccc(S(=O)(=O)N2CCCC2)cc1	i	i	i	nt	i
O=c1nc(N/N=C/c2ccccn2)cn[nH]1	-88.2	i	i	i	i
COc1cc(CNS(=O)(=O)CCl)cc(OC)c1OC	nt	i	i	nt	nt
CNS(=O)(=O)c1cnccc1N1CCN(c2cccc(Cl)c2)CC1	i	i	i	i	i
COC(=O)c1ccc(-c2nc(CN3CCN(Cc4cccc(C)c4)CC3)c(C)o2)cc1	i	i	i	i	57.2
COc1ccc(OCCN2C(=O)c3ccccc3C2=O)cc1	i	i	i	i	i
COc1ccc(CCn2c(C3CCCCC3)nc3c(c(=O)c4ccccc4n3C)c2=O)cc1	i	i	16	i	?
C#CCOCCOCCOCCNc1nc(N2CCN(C(=O)[C@H]([C@@H](C)CC)n3cc([C@@H](N)Cc4ccc(O)cc4)nn3)CC2)nc(N2CCN(C(=O)[C@H](CCCCN)n3cc([C@@H](N)CC(C)C)nn3)CC2)n1	i	97	i	i	i
Cc1c(-c2cccc(NC(=O)c3ccco3)c2)nc2ncccn12	i	i	i	i	65
C[n+]1ccc(/C=C/c2ccccc2O)c2ccccc21	i	i	i	i	70
CCc1nn(CC(=O)Nc2cc(C)ccc2C)c(=N)s1	i	i	i	i	i
CCOc1ccc(NS(=O)(=O)c2ccc(C(=O)NNC(=O)c3ccccc3O)cc2)cc1	nt	i	i	nt	i
CCN(CC)S(=O)(=O)c1cnccc1N1CCN(c2cccc(Cl)c2)CC1	i	i	i	i	65
O=c1oc(-c2ccc(O)c(O)c2)cc2cccc(O)c12	nt	i	nt	nt	nt
Cc1sc(NC(=O)c2ccco2)c(C(c2cccnc2)N2CCC(C)CC2)c1C (stereo unspecified)	i	i	i	i	72.4
Cc1ccccc1NC(=O)Cc1nc(COC(=O)c2ccccn2)cs1	i	i	i	nt	i
SMILES	AI-2 QS mod	UBC13 polyUb	PP1 inh	pCIP destab	T cruzi inh
Clc1ccc(OCc2cc(-c3ccccc3)no2)c(Cl)c1	i	i	i	i	i
O=C(c1ccc([N+](=O)[O-])cc1[N+](=O)[O-])N1CCc2ccccc21	i	i	i	i	58
O=C(CCC(=O)c1ccc(F)cc1)Nc1cccc(C(F)(F)F)c1	-77.5	i	i	i	i
CC1(C)CC(N2CCN(c3ccccc3)CC2)=CC(=[N+]2CCCC2)C1	i	i	i	i	67.6
CCSc1nnc(NC(=O)C2CC=CCC2C(=O)O)s1 (stereo unspecified)	i	i	16	i	i
COc1cccc(SCc2noc(C(=O)NCCCN3CCOCC3)c2C(=O)NCCCN2CCOCC2)c1	i	i	i	nt	i
CC(=O)NC(c1ccccc1)c1cc(Cl)c2cccnc2c1O (stereo unspecified)	i	i	i	i	?
COc1cccc(NC(=O)CCS(=O)(=O)c2ccc3c(c2)oc(=O)n3C)c1	i	i	i	i	i
O=C(Nc1nc2ccccc2s1)c1ccccc1[N+](=O)[O-]	i	i	i	i	i
O=C(Nc1ccccc1)c1ccc(Nc2c([N+](=O)[O-])cc([N+](=O)[O-])c3ccccc23)cc1	i	i	i	i	66
COc1cccc(-c2nc(C(N)=O)c3[nH]c(=O)n(-c4cccc(Cl)c4)c3n2)c1OC	i	50	i	i	i
COc1ccc(OC)c(N(CC(=O)NCc2cccnc2)S(C)(=O)=O)c1	i	i	i	i	i
COc1ccc(/C=N/Nc2cc(N3CCCC3)nc(N3CCCC3)n2)cc1	i	i	i	i	67.0
Oc1ccc(-c2nccc(-c3ccc(Cl)cc3Cl)n2)cc1	i	i	i	i	79.0
COc1cc(C(=O)N/N=C(\c2ccccc2)c2ccccn2)cc(OC)c1OC	i	i	i	i	55.0
COc1ccc(C(=O)Nc2ccc3c(c2)C(=O)c2ccccc2C3=O)cc1OC	i	i	i	i	i
O=C(CNCCc1ccc(Cl)cc1)Nc1ccc(C(=O)N2CCCCC2)cc1	i	i	i	i	62
Cc1ccc(CCC(=O)Nc2ccc(N(C)C)cc2)o1	nt	i	i	i	i
Cc1ccc(CNc2ccc3c(c2)OCO3)cc1	i	nt	i	i	82
CC1(C)Cc2c(c(N3CCOCC3)nc3sc4c(NCc5ccccc5)nnnc4c23)CS1	i	i	i	i	61.6
O=C(c1cc([N+](=O)[O-])ccc1Cl)N1CCN(Cc2ccc3c(c2)OCO3)CC1	i	i	i	i	i
CCN(CC)CCNC(=O)c1cn(-c2ccccc2)nc1-c1cccs1	i	i	i	i	i
CC(=O)c1nccs1	nt	i	i	nt	nt
COc1cccc(NC(=O)CCCOc2cc(=O)n(C)c3ccccc23)c1	i	i	i	i	i
Cc1c(NS(=O)(=O)c2ccc(N)cc2)c(=O)n(-c2ccccc2)n1C	i	i	i	i	i
SMILES	AI-2 QS mod	UBC13 polyUb	PP1 inh	pCIP destab	T cruzi inh
COc1ccccc1OCC(=O)Nc1cc(S(=O)(=O)N2CCCCC2)ccc1N1CCCCC1	i	i	i	i	i
O=C(/C=C/c1ccc(NC(=O)c2ccccc2-c2ccccc2C(=O)O)cc1)c1ccccc1	i	i	17	i	i
C=CC(=O)Nc1ccc(CN2C(=O)N(c3c(Cl)c(OC)cc(OC)c3Cl)Cc3cnc(NCCCCN(CC)CC)nc32)cc1	nt	63	nt	nt	nt
COCCNC(=O)CN1C(=O)NC2(CCCc3cc(OC)ccc32)C1=O (stereo unspecified)	i	i	i	i	i
CN1CCC(OC(=O)c2ccccc2)CC1	i	i	i	i	60
CCCCCc1ccc(-c2ccc(/C=C/C(=O)O)cc2)nc1	-89	i	i	i	i
O=C(c1ccco1)c1nnn(Cc2ccccc2)c1-c1ccccc1	i	i	i	i	i
